Results reported in ChEMBL document CHEMBL1926577, “Novel 1,3,4-heterodiazole analogues: synthesis and in-vitro antitumor activity” (2012).
Activity calls are given as the source filed them. The calls are words filed in the database; no cut-off is given here.

Key:
Type in all cases: functional
[1] = Growth inhibition of human renal cancer cells after 48 hrs by coulter counter method; details: Cancer cell lines
In short: (§1)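 NCI 60-line panel cells. Compound is dissolved in DMSO and diluted in phosphate-buffered saline, with final DMSO below 1%. It is added in duplicate wells to cultures at 6 × 10⁴ cells/ml and held at 37 °C, 5% CO₂, humidified, for 48 h. Cells are diluted 10-fold in saline, counted by Coulter counter and dilution-corrected. Vehicle controls contain PBS plus DMSO.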

[2] = Growth inhibition of human prostate cancer cells after 48 hrs by coulter counter method; details: Cancer cell lines; in short: as §1
[3] = Growth inhibition of human breast cancer cells after 48 hrs by coulter counter method; details: Cancer cell lines; in short: as §1
CCRF-CEM = test: Growth inhibition of human CCRF-CEM cells at 10 uM after 48 hrs by coulter counter method; details: read-out: GI
In short: (§2)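 NCI 60-cell-line panel, single dose. Compound dissolved first in DMSO, then diluted in phosphate-buffered saline so that every final dilution held under 1% DMSO. Duplicate wells received cells at 6 × 10⁴ cells/ml. Controls held PBS/DMSO at the same dilution. Plates were incubated 48 h at 37 °C under 5% CO₂. Cells were then diluted 10-fold in saline and counted on a Coulter counter, with counts corrected for the dilution. Results are given as percent growth inhibition.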

HL-60(TB) = test: Growth inhibition of human HL-60(TB) cells at 10 uM after 48 hrs by coulter counter method; details: HL-60, 48 h, read-out: GI
In short: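 Single-dose screen on the NCI 60-line panel (leukemia subpanel). Compound is dissolved in DMSO and diluted in PBS, with final DMSO below 1%. Duplicate wells hold 6 × 10⁴ cells/ml at 37 °C, 5% CO₂, for 48 h. Cells are counted by Coulter counter after 10-fold saline dilution. Read-out is percent growth versus PBS/DMSO controls, expressed as % growth inhibition.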

MOLT-4 = test: Growth inhibition of human MOLT4 cells at 10 uM after 48 hrs by coulter counter method; details: MOLT-4, 48 h, read-out: GI; in short: as §2
SR = test: Growth inhibition of human SR cells at 10 uM after 48 hrs by coulter counter method; details: read-out: GI; in short: as §2
NCI-H226 = test: Growth inhibition of human NCI-H226 cells at 10 uM after 48 hrs by coulter counter method; details: NCI-H226, 48 h, read-out: GI; in short: as §2
NCI-H23 = test: Growth inhibition of human NCI-H23 cells at 10 uM after 48 hrs by coulter counter method; details: NCI-H23, 48 h, read-out: GI; in short: as §2
NCI-H522 = test: Growth inhibition of human NCI-H522 cells at 10 uM after 48 hrs by coulter counter method; details: NCI-H522, 48 h, read-out: GI; in short: as §2
HCT-15 = test: Growth inhibition of human HCT15 cells at 10 uM after 48 hrs by coulter counter method; details: HCT-15, 48 h, read-out: GI; in short: as §2
HT-29 = test: Growth inhibition of human HT-29 cells at 10 uM after 48 hrs by coulter counter method; details: HT-29, 48 h, read-out: GI; in short: as §2
KM12 = test: Growth inhibition of human KM12 cells at 10 uM after 48 hrs by coulter counter method; details: KM12, 48 h, read-out: GI; in short: as §2
SNB-19 = test: Growth inhibition of human SNB19 cells at 10 uM after 48 hrs by coulter counter method; details: SNB-19, 48 h, read-out: GI; in short: as §2
SNB-75 = test: Growth inhibition of human SNB75 cells at 10 uM after 48 hrs by coulter counter method; details: SNB-75, 48 h, read-out: GI; in short: as §2
U-251 = test: Growth inhibition of human U251 cells at 10 uM after 48 hrs by coulter counter method; details: U-251, 48 h, read-out: GI; in short: as §2
Malme-3M = test: Growth inhibition of human MALME-3M cells at 10 uM after 48 hrs by coulter counter method; in short: as §2
M14 = test: Growth inhibition of human M14 cells at 10 uM after 48 hrs by coulter counter method; details: M14, 48 h, read-out: GI; in short: as §2
SK-MEL-2 = test: Growth inhibition of human SK-MEL-2 cells at 10 uM after 48 hrs by coulter counter method; details: SK-MEL-2, 48 h, read-out: GI; in short: as §2
SK-MEL-28 = test: Growth inhibition of human SK-MEL-28 cells at 10 uM after 48 hrs by coulter counter method; details: SK-MEL-28, 48 h, read-out: GI; in short: as §2
SK-MEL-5 = test: Growth inhibition of human SK-MEL-5 cells at 10 uM after 48 hrs by coulter counter method; details: SK-MEL-5, 48 h, read-out: GI; in short: as §2
UACC-257 = test: Growth inhibition of human UACC257 cells at 10 uM after 48 hrs by coulter counter method; details: UACC-257, 48 h, read-out: GI; in short: as §2
IGROV-1 = test: Growth inhibition of human IGROV1 cells at 10 uM after 48 hrs by coulter counter method; in short: as §2
NCI/ADR-RES = test: Growth inhibition of human NCI/ADR-RES cells at 10 uM after 48 hrs by coulter counter method; details: read-out: GI; in short: as §2
786-0 = test: Growth inhibition of human 786-0 cells at 10 uM after 48 hrs by coulter counter method; details: 786-0, 48 h, read-out: GI; in short: as §2
CAKI-1 = test: Growth inhibition of human Caki1 cells at 10 uM after 48 hrs by coulter counter method; in short: as §2
UO-31 = test: Growth inhibition of human UO31 cells at 10 uM after 48 hrs by coulter counter method; in short: as §2
PC-3 = test: Growth inhibition of human PC3 cells at 10 uM after 48 hrs by coulter counter method; details: PC-3, 48 h, read-out: GI; in short: as §2
MCF7 = test: Growth inhibition of human MCF7 cells at 10 uM after 48 hrs by coulter counter method; details: MCF7, 48 h, read-out: GI; in short: as §2
BT-549 = test: Growth inhibition of human BT549 cells at 10 uM after 48 hrs by coulter counter method; details: BT-549, 48 h, read-out: GI; in short: as §2
T47D = test: Growth inhibition of human T47D cells at 10 uM after 48 hrs by coulter counter method; details: read-out: GI; in short: as §2
MDA-MB-468 = test: Growth inhibition of human MDA-MB-468 cells at 10 uM after 48 hrs by coulter counter method; details: MDA-MB-468, 48 h, read-out: GI; in short: as §2
[4] = Growth inhibition of human leukemia cells after 48 hrs by coulter counter method; details: Leukemia cell; in short: as §1
[5] = Growth inhibition of human colon cancer cells after 48 hrs by coulter counter method; details: Cancer cell lines; in short: as §1
Melanoma cell = test: Growth inhibition of human Melanoma cells after 48 hrs by coulter counter method; in short: as §1
[6] = read-out: LC50 (the source's name)

O=C1CN2N=C(c3ccccc3)SC2=N1
GI50 [1]: 8.9 µM | TGI [1]: 16.6 µM | CC50 [1, 6]: 42.3 µM | GI50 [2]: 7.6 µM | TGI [2]: 18.3 µM | CC50 [2, 6]: 50.8 µM | GI50 [3]: 6.9 µM | TGI [3]: 23.7 µM | CC50 [3, 6]: 71.3 µM | inhibition of growth at 10 µM (CCRF-CEM): 88.2% | inhibition of growth at 10 µM (HL-60(TB)): 21% | inhibition of growth at 10 µM (MOLT-4): 37.5% | inhibition of growth at 10 µM (SR): 36.3% | inhibition of growth at 10 µM (NCI-H226): 27.7% | inhibition of growth at 10 µM (NCI-H23): 21.6% | inhibition of growth at 10 µM (NCI-H522): 46.5% | inhibition of growth at 10 µM (HCT-15): 44.8% | inhibition of growth at 10 µM (HT-29): 36.2% | inhibition of growth at 10 µM (KM12): 21.8% | inhibition of growth at 10 µM (SNB-19): 23.2% | inhibition of growth at 10 µM (SNB-75): 88.3% | inhibition of growth at 10 µM (U-251): 58.3% | growth inhibition (GI) (Malme-3M): Active | inhibition of growth at 10 µM (M14): 30.2% | inhibition of growth at 10 µM (SK-MEL-2): 14.1% | inhibition of growth at 10 µM (SK-MEL-28): 10.4% | inhibition of growth at 10 µM (SK-MEL-5): 35.2% | inhibition of growth at 10 µM (UACC-257): 48.4% | growth inhibition (GI) (IGROV-1): Active | inhibition of growth at 10 µM (NCI/ADR-RES): 17.9% | inhibition of growth at 10 µM (786-0): 25.1% | growth inhibition (GI) (CAKI-1): Active | growth inhibition (GI) (UO-31): Active | inhibition of growth at 10 µM (PC-3): 30.1% | inhibition of growth at 10 µM (MCF7): 46.4% | inhibition of growth at 10 µM (BT-549): 53.4% | inhibition of growth at 10 µM (T47D): 33.2% | inhibition of growth at 10 µM (MDA-MB-468): 61.5% | GI50 [4]: 4.1 µM | TGI [4]: 25.9 µM | CC50 [4, 6]: > 100 µM | GI50 [5]: 9.4 µM | LC50 [5]: 67.1 µM | TGI [5]: 24.9 µM | GI50 (Melanoma cell): 8 µM | LC50 (Melanoma cell): 51.4 µM | TGI (Melanoma cell): 20.1 µM
